Each block holds one compound with its values, some of them ahead of it. Calls of active or inactive are those of the source. No cut-off for these calls is given here.
Key:
Cytochrome P450 26A1 [1] = target: T1, Cytochrome P450 26A1 (Homo sapiens, UniProt O43174); experiment: Inhibition of CYP26A1-mediated atRA metabolism in human HepG2 cells assessed as atRA level in cell media at 1 uM after 24 hrs by LC/MS-MS analysis (reference value: 0.49 +/- 0.33 nM); type: cell-based; settings: hepg2, 24 h
T1 sequence (O43174 whole entry): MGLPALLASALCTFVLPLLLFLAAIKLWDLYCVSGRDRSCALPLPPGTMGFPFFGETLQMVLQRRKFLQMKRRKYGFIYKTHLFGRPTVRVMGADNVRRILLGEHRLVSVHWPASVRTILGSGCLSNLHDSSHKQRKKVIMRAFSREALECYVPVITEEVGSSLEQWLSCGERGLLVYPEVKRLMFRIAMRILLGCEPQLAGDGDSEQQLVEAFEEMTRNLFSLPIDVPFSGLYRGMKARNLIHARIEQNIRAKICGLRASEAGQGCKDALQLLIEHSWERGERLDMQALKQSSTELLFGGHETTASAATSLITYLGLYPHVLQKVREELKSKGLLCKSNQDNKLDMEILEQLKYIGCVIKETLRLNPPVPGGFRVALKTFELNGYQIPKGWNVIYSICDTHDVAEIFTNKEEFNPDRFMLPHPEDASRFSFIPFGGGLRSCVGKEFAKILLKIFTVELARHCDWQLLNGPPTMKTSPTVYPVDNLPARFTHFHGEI

[2] = Activation of human RARbeta at 1 uM by luciferase reporter gene assay
[3] = target: T2, Retinoic acid receptor (Homo sapiens) (UniProt P13631+P10826+P10276); experiment: Activation of RAR in human HepG2 cells assessed as upregulation of CYP26A1 mRNA expression at 1 uM after 24 hrs by RT-PCR method; type: cell-based
T2 sequence (P10826 whole entry, looked up, one chain of several): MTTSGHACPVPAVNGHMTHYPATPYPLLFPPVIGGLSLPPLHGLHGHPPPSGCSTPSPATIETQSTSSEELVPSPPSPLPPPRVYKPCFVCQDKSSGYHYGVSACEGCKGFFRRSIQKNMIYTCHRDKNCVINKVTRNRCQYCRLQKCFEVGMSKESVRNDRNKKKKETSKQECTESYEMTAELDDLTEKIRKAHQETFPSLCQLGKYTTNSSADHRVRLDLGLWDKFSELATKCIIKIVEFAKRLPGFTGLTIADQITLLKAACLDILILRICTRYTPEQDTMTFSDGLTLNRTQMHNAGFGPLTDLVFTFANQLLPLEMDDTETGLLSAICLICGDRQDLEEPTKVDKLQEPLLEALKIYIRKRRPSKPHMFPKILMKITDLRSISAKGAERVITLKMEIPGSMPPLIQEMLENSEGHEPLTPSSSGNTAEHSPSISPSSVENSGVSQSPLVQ
T2 sequence (P13631 whole entry, looked up, one chain of several): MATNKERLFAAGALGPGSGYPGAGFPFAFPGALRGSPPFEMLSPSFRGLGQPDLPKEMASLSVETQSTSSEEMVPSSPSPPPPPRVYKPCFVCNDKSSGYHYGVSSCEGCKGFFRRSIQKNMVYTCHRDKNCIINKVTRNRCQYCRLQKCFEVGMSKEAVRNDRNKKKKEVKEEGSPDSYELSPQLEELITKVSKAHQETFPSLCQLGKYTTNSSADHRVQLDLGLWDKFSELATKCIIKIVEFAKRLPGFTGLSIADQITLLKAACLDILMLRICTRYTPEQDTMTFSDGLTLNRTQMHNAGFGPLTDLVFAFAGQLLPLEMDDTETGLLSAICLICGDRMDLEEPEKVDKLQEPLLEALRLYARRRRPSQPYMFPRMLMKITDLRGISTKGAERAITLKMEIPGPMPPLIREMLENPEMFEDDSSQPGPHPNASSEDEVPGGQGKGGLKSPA
Procedure, shortened: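 HepG2 cells kept in DMEM with 10% FBS at 37 °C under 5% CO2. Plated and left to adhere 24 h, then exposed 24 h to 1 μM compound in 0.1% DMSO, with 0.1% DMSO as vehicle control. Triplicate wells. TRI reagent mRNA extraction, cDNA from 1 μg mRNA. CYP26A1 measured by TaqMan RT-PCR multiplexed with GAPDH as housekeeping gene. Fold-difference calculated by the CT method.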

[4] = target: T3, Retinoic acid receptor alpha (Homo sapiens) (UniProt P10276); experiment: Activation of human RARalpha at 1 uM by luciferase reporter gene assay
T3 sequence (whole entry): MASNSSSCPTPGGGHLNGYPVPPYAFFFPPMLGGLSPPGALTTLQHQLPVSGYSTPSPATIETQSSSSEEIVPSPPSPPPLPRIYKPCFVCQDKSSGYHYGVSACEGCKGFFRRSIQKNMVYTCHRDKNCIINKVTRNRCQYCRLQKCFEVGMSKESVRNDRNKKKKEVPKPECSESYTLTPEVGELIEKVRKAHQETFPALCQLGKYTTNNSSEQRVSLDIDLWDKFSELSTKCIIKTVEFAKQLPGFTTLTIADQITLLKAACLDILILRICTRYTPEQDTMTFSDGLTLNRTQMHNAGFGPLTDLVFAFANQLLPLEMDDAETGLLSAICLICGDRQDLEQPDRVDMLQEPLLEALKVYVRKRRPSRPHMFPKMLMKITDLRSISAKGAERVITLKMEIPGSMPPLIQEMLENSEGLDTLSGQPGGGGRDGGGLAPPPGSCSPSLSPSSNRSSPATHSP

[5] = target: T2, Retinoic acid receptor (Homo sapiens); experiment: Activation of RAR in human HepG2 cells assessed as upregulation of RARbeta mRNA expression at 1 uM after 24 hrs by RT-PCR method; type: cell-based
Procedure, shortened: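 HepG2 cells in DMEM with 10% FBS, 37 °C, 5% CO2, plated 24 h before dosing. Treated 24 h in 2 mL medium at 1 μM in 0.1% DMSO, alongside a 0.1% DMSO vehicle; triplicates. RNA isolated with TRI reagent and cDNA made from 1 μg. TaqMan RT-PCR multiplexed with GAPDH as housekeeping gene; fold change by the C_T method.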

CYP3A4 = CYP3A4 (Homo sapiens, UniProt P08684); experiment: Inhibition of CYP3A4 in human liver microsomes upto 100 uM using midazolam as substrate by LC-MS/MS analysis in presence of NADPH; type: ADME; settings: probe midazolam, read-out: Imax
CYP3A4, sequence (P08684 whole entry): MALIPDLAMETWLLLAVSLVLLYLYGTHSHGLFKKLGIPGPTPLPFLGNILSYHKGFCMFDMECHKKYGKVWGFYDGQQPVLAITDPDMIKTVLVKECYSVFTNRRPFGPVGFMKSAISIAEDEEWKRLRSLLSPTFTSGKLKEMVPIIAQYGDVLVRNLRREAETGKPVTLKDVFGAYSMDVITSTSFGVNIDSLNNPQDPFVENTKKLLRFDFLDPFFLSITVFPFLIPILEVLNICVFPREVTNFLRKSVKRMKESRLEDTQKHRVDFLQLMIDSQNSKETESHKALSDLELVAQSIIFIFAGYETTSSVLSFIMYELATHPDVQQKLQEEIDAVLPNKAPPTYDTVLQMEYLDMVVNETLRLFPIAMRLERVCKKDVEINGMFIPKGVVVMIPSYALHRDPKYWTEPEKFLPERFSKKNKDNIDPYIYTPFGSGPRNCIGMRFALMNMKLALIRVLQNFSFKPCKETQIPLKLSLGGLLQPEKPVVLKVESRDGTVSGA
Procedure, shortened: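 Human liver microsomes incubated with midazolam as the CYP3A4-selective substrate plus inhibitor in 100 mM potassium phosphate buffer. Reaction started with NADPH and quenched with ice-cold acetonitrile. Product formation measured by LC-MS/MS.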

Cytochrome P450 26A1 [6] = target: T1, Cytochrome P450 26A1
Cytochrome P450 26B1 [7] = target: T4, Cytochrome P450 26B1 (Homo sapiens, UniProt Q9NR63)
T4 sequence (Q9NR63 whole entry): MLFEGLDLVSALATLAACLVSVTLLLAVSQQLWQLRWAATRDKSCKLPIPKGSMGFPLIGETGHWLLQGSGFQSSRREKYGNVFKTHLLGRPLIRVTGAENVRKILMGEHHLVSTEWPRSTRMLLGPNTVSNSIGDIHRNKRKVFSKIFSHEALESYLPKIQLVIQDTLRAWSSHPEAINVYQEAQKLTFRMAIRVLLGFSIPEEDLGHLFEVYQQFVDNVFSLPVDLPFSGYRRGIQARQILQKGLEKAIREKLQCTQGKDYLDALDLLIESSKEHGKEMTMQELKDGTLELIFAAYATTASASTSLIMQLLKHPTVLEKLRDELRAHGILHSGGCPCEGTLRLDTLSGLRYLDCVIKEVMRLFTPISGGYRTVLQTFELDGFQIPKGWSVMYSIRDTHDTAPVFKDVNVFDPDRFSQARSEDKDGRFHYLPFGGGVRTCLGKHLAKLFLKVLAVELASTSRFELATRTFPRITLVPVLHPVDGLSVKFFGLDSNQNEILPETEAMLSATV

Homo sapiens = species on record: Homo sapiens; experiment: Selectivity ratio of IC50 for microsomal fraction of human CYP26B1 to IC50 for microsomal fraction of human CYP26A1
Cytochrome P450 26B1 [8] = target: T4, Cytochrome P450 26B1; experiment: Inhibition of microsomal fraction of human CYP26B1 expressed in Sf9 cells using 9-cis-RA as substrate at 20 uM preincubated for 5 mins followed by NADPH addition measured after 5 mins by HPLC analysis in presence of rat P450 reductase
Procedure, shortened: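 Sf9 microsomes expressing CYP26B1, 5 pmol, preincubated 10 min at room temperature with 10 pmol E. coli-expressed rat P450 reductase. […] Preincubated 5 min at 37 °C, started with 1 mM NADPH (final), run 5 min. 9-cis-4-OH-RA measured by HPLC; activity expressed relative to solvent control.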

Cytochrome P450 3A4 = Cytochrome P450 3A4 (Homo sapiens, UniProt P08684)
Cytochrome P450 3A4, sequence (P08684 whole entry): as the sequence (P08684 whole entry) above

CYP2D6 = CYP2D6 (Homo sapiens, UniProt P10635); experiment: in vitro; settings: human liver microsomes, probe dextromethorphan
CYP2D6, sequence (P10635 whole entry): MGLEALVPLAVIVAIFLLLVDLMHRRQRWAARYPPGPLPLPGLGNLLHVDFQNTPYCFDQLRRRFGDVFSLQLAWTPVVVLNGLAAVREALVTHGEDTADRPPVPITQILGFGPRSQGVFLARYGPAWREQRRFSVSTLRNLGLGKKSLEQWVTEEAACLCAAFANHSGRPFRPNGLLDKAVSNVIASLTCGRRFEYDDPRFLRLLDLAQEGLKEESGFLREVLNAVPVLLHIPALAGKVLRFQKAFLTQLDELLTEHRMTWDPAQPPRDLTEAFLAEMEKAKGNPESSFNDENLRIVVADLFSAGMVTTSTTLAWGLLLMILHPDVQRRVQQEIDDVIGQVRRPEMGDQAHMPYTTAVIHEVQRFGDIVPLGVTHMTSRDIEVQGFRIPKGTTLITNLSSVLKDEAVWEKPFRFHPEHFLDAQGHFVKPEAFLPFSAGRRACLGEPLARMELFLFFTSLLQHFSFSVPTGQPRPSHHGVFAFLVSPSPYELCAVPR

SMILES: CC1(C)CCC(C)(C)c2cc(C3(c4ccc5cc(C(=O)O)ccc5c4)OCCO3)ccc21
Ratio IC50 (Homo sapiens): 10

SMILES: CC1(C)CCC(C)(C)c2cc(C3(c4ccc(C(=O)O)cc4)SCCS3)ccc21
IC50 (Cytochrome P450 26A1 [6]): 1.3 µM

SMILES: CC1(C)CCC(C)(C)c2cc(C3(c4ccc(C(=O)O)cc4)OCCO3)ccc21
inhibition at 20 µM (Cytochrome P450 26B1 [8]): 59%

SMILES: CC1(C)CCC(C)(C)c2cc(C(=O)c3ccc(/C=C/C(=O)O)cc3)ccc21
IC50 (Cytochrome P450 26A1 [6]): 4.7 µM
IC50 (Cytochrome P450 26B1 [7]): > 5 µM

SMILES: CC1(C)CCC(C)(C)c2cc(Sc3cccc(CC(=O)O)c3)ccc21
IC50 (Cytochrome P450 26A1 [6]): > 5 µM
IC50 (Cytochrome P450 26B1 [7]): > 5 µM

SMILES: CC1(C)CCC(C)(C)c2cc(C(=O)COc3ccc(C(=O)O)cc3)ccc21
IC50 (Cytochrome P450 26A1 [6]): 4 µM
IC50 (Cytochrome P450 26B1 [7]): 0.93 µM

SMILES: CC1(C)CCC(C)(C)c2cc(C3(c4ccc(/C=C/C(=O)O)cc4)SCCS3)ccc21
IC50 (Cytochrome P450 26A1 [6]): > 10 µM

SMILES: CC1(C)CCC(C)(C)c2cc(C3(c4ccc5cc(C(=O)O)ccc5c4)SCCS3)ccc21
IC50 (Cytochrome P450 26A1 [6]): 0.06 µM

SMILES: CC1(C)CCC(C)(C)c2cc(C(O)COc3ccc(C(=O)O)cc3)ccc21 (stereo unspecified)
IC50 (Cytochrome P450 26A1 [6]): 2.8 µM
IC50 (Cytochrome P450 26B1 [7]): 1.4 µM

SMILES: CC1(C)CCC(C)(C)c2cc(C3(c4ccc(/C=C/C(=O)O)cc4)OCCO3)ccc21
Activity (Cytochrome P450 26A1 [1]): 1.09 nM
Activity [3]: inactive
Activity [4]: inactive
IC50 (Cytochrome P450 3A4): 30 µM
inhibition at 10 µM (CYP2D6): 49%
Activity [5]: inactive

SMILES: C=C(c1ccc(C(=O)O)cc1)c1cc2c(cc1C)C(C)(C)CCC2(C)C [BEXAROTENE]
IC50 (Cytochrome P450 26A1 [6]): 13.5 µM
IC50 (Cytochrome P450 26B1 [7]): 5.9 µM

SMILES: CC1(C)CCC(C)(C)c2cc(/C(COc3ccc(C(=O)O)cc3)=N/O)ccc21
IC50 (Cytochrome P450 26A1 [6]): 3.5 µM
IC50 (Cytochrome P450 26B1 [7]): 1.4 µM

Continued, values first:

Activity (Cytochrome P450 26A1 [1]): 0.27 nM
Activity [2]: inactive
Activity [3]: inactive
Activity [4]: inactive
Activity [5]: inactive
Emax (CYP3A4): 40%
SMILES: CC1(C)CCC(C)(C)c2cc(C3(c4ccc(CCC(=O)O)cc4)OCCO3)ccc21

IC50 (Cytochrome P450 26A1 [6]): > 5 µM
IC50 (Cytochrome P450 26B1 [7]): > 5 µM
SMILES: CC1(C)CCC(C)(C)c2cc(S(=O)(=O)c3cccc(CC(=O)O)c3)ccc21

IC50 (Cytochrome P450 26A1 [6]): 1.66 µM
IC50 (Cytochrome P450 26B1 [7]): 1.7 µM
SMILES: CC1(C)CCC(C)(C)c2cc(Cc3ccc(CCC(=O)O)cc3)ccc21

IC50 (Cytochrome P450 26A1 [6]): 10.6 µM
IC50 (Cytochrome P450 26B1 [7]): > 5 µM
SMILES: CC1(C)CCC(C)(C)c2cc(Sc3ccc(CC(=O)O)cc3)ccc21

Activity [3]: inactive
Activity [4]: inactive
Activity [5]: inactive
SMILES: CC1(C)CCC(C)(C)c2cc(C3(c4ccc(CCC(=O)O)cc4)SCCS3)ccc21

IC50 (Cytochrome P450 26A1 [6]): > 5 µM
IC50 (Cytochrome P450 26B1 [7]): > 5 µM
SMILES: CC1(C)CCC(C)(C)c2cc(C(=O)c3ccc(CCC(=O)O)cc3)ccc21

IC50 (Cytochrome P450 26A1 [6]): > 5 µM
IC50 (Cytochrome P450 26B1 [7]): > 5 µM
SMILES: CC1(C)CCC(C)(C)c2cc(S(=O)(=O)c3ccc(CC(=O)O)cc3)ccc21

IC50 (Cytochrome P450 26A1 [6]): > 5 µM
IC50 (Cytochrome P450 26B1 [7]): 6.2 µM
SMILES: CC1(C)CCC(C)(C)c2cc(S(=O)(=O)c3ccc(CCC(=O)O)cc3)ccc21

IC50 (Cytochrome P450 26A1 [6]): > 25 µM
IC50 (Cytochrome P450 26B1 [7]): > 25 µM
SMILES: CC1(C)CCC(C)(C)c2cc(C(=O)c3ccc(C(=O)O)cc3)ccc21

Reference: ChEMBL document CHEMBL3784928, “Development and Characterization of Novel and Selective Inhibitors of Cytochrome P450 CYP26A1, the Human Liver Retinoic Acid Hydroxylase” (J Med Chem, 2016)
